Data: article PMC5498144 (BMB Reports, 2017)

Key:
[1] = target: T1, CD45 (Homo sapiens, UniProt P08575); experiment: In vitro phosphatase assay with OMFP as substrate; format: biochemical
T1 sequence (P08575 653-912 limits assumed): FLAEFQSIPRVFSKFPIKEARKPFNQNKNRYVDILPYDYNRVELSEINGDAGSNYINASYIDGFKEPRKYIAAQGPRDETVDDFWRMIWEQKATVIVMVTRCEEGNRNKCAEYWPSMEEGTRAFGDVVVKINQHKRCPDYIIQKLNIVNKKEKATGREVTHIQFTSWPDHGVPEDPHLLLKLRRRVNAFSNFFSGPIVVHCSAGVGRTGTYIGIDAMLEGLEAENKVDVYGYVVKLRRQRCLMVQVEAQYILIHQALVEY
In short: (§1)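 His-tagged human PTPs expressed in E. coli BL21(DE3)-RIL (1 mM IPTG, 37°C, 3 h) and Ni-NTA purified. 100 nM enzyme in 30 mM Tris-HCl pH 7.0, 75 mM NaCl, 1 mM EDTA, 0.4 mM DTT, 0.132% BSA, 1% DMSO final. Test compound (water-dissolved; 0, 5, 10 μM) present; started with 100 μM OMFP; 30 min at 37°C. Fluorescence ex 495/em 535 nm; triplicates; IC50 by curve fitting.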

[2] = target: T2, Laforin (Homo sapiens, UniProt O95278); experiment: In vitro phosphatase assay with OMFP as substrate; format: biochemical
T2 sequence (O95278 1-331): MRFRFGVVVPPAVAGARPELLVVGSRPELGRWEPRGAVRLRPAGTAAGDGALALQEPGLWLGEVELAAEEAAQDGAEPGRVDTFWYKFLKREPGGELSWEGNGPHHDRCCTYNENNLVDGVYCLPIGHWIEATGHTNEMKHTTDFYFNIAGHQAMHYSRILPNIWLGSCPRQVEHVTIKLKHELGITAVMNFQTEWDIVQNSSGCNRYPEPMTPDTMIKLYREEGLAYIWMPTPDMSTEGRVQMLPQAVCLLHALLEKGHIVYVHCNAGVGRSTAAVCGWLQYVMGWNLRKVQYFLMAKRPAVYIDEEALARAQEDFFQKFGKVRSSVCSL
In short: as §1

[3] = system: HEK 293 cells; experiment: Cell viability assay; format: cell-based, human; conditions: 6 h, up to 1.5 μM (tested 1, 1.5, 2, 3 μM)
In short: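 HEK 293 cells grown in DMEM with 10% FBS and 1% penicillin/streptomycin under 5% CO2. Seeded at 1.5 × 10^6 cells/well and left overnight, then exposed to test compound (1, 1.5, 2, 3 μM) for 6 h. Water-soluble tetrazolium reagent added for 1 h at 37°C; absorbance read at 450 nm against a 650 nm reference. Mean ± SEM of three independent experiments; Student's t-test versus untreated.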

[4] = target: T3, DUSP23 (Homo sapiens, UniProt Q9BVJ7); experiment: In vitro phosphatase assay with OMFP as substrate; format: biochemical
T3 sequence (Q9BVJ7 1-150): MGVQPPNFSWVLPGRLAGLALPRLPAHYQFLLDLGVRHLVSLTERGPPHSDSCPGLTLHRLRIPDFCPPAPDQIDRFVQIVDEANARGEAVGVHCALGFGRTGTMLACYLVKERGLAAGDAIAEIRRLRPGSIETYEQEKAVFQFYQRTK
In short: as §1

[5] = target: PTEN (Homo sapiens, UniProt P60484); experiment: In vitro phosphatase assay with OMFP as substrate; format: biochemical
Chain of PTEN (P60484 whole entry, species assumed): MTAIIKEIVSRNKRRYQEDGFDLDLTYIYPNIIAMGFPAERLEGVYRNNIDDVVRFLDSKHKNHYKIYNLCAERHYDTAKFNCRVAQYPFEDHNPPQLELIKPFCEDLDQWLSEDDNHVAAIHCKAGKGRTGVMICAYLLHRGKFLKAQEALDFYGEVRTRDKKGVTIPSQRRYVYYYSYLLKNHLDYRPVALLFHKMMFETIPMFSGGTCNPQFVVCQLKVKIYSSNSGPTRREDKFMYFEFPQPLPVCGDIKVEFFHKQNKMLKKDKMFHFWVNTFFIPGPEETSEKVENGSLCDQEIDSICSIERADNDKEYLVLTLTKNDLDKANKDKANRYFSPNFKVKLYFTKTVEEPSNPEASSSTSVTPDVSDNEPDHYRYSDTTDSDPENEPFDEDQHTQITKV
In short: as §1

[6] = target: T4, DUSP8 (Homo sapiens, UniProt Q13202); experiment: In vitro phosphatase assay with OMFP as substrate; format: biochemical
T4 sequence (Q13202 1-625): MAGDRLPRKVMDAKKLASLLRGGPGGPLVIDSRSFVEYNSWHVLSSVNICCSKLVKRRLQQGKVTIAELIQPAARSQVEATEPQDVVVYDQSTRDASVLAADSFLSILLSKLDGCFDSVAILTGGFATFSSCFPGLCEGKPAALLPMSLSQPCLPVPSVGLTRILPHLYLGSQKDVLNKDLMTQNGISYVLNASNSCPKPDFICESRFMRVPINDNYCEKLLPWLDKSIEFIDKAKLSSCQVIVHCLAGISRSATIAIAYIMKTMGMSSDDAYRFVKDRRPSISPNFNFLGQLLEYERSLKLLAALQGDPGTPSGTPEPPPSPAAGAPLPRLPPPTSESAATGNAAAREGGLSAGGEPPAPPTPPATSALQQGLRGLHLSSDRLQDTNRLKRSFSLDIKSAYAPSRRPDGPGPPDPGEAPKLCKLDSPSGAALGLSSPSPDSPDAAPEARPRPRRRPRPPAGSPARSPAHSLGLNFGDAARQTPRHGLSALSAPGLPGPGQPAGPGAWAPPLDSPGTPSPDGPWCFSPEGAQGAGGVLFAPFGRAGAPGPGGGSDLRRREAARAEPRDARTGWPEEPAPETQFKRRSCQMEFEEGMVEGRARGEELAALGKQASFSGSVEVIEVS
In short: as §1

[7] = target: T5, DUSP18 (Homo sapiens, UniProt Q8NEJ0); experiment: In vitro phosphatase assay with OMFP as substrate; format: biochemical
T5 sequence (Q8NEJ0 1-188): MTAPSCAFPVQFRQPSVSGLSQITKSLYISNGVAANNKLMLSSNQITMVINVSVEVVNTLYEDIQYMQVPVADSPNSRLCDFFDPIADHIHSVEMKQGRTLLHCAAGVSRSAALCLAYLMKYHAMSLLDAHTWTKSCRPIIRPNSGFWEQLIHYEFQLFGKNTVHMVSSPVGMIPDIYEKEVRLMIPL
In short: as §1

[8] = target: T6, PTPN2 (Homo sapiens, UniProt P17706); experiment: Kinetic analysis; format: biochemical
T6 sequence (P17706 1-415): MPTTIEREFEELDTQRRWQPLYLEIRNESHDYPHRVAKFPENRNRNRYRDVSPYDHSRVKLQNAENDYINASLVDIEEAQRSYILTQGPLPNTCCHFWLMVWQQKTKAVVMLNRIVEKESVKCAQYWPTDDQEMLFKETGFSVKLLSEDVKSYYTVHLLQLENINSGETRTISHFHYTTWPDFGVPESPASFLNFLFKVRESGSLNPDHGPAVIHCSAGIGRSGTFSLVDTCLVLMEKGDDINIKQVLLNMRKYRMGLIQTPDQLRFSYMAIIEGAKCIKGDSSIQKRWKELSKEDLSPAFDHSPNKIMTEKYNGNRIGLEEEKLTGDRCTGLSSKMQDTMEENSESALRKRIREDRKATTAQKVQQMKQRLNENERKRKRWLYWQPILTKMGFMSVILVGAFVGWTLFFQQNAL

[9] = target: DUSP3 (Homo sapiens, UniProt P51452); experiment: In vitro phosphatase assay with OMFP as substrate; format: biochemical
Chain of DUSP3 (P51452 whole entry, species assumed): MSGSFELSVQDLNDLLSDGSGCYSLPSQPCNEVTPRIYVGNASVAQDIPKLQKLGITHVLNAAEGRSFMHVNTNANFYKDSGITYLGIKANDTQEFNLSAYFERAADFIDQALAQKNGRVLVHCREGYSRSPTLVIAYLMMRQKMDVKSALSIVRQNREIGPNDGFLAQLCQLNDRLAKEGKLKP
In short: as §1

[10] = target: T7, Cdc25B (Homo sapiens, UniProt P30305); experiment: In vitro phosphatase assay with OMFP as substrate; format: biochemical
T7 sequence (P30305 1-580): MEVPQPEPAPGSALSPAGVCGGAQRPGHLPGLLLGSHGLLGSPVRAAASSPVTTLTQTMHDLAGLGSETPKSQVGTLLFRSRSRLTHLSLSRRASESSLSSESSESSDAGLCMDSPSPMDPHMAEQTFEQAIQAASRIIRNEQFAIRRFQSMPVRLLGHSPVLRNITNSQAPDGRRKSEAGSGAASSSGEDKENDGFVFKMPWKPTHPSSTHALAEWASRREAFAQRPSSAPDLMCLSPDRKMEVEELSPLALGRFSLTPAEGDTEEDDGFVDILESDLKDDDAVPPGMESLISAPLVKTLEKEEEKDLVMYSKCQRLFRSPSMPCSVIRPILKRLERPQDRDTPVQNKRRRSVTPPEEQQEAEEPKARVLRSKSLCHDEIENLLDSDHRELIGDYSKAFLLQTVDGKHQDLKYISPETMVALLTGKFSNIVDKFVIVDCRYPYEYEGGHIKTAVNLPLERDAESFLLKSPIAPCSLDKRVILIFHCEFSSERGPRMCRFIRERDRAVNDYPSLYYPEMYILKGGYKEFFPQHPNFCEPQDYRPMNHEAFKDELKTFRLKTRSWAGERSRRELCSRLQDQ
In short: as §1

[11] = system: PTPN2-mediated dephosphorylation of STAT3 at Tyr-705; format: cell-based, human; conditions: HEK 293 cells with FLAG-PTPN2, 1.5 μM 6 h, then IL-6 10 ng/ml 30 min
In short: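 HEK 293 cells transfected with FLAG-PTPN2 wild type or catalytically dead C216S plasmid using polyethylenimine. After 42 h, treated with test compound (1.5 μM) for 6 h, then IL-6 (10 ng/ml) for 30 min. Cells lysed in PTP lysis buffer. Immunoblots probed for phospho-STAT3 Tyr-705 and total STAT3, detected by ECL and quantified by densitometry relative to the IL-6-stimulated group.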

[12] = target: T8, SSH3 (Homo sapiens, UniProt Q8TE77); experiment: In vitro phosphatase assay with OMFP as substrate; format: biochemical
T8 sequence (Q8TE77 1-659): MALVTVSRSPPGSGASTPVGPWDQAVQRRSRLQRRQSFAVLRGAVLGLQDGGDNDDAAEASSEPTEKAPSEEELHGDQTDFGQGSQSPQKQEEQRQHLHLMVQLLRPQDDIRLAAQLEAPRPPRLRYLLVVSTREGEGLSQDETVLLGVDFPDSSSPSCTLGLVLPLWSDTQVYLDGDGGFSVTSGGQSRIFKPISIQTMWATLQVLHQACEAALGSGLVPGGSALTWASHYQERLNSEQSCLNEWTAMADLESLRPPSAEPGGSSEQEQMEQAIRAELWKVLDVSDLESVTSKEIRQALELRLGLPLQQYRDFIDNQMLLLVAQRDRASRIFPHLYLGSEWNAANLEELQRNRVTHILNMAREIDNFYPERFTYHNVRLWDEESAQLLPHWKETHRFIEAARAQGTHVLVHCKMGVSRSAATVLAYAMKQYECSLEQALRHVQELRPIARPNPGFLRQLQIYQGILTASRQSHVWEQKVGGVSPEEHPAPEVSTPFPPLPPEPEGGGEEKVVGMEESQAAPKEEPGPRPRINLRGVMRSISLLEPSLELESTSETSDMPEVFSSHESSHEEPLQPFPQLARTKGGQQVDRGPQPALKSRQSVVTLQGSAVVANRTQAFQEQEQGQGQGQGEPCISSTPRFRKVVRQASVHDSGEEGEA
In short: as §1

[13] = target: T6, PTPN2; experiment: DARTS assay; format: binding; conditions: 1 μM pretreatment 20 min, then trypsin on ice; PTPN2/trypsin 100:1

| IC50 [1] [µM] | IC50 [2] [µM] | IC50 [4] [µM] | IC50 [5] [µM] | IC50 [6] [µM] | IC50 [7] [µM] | Ki [8] [µM] | IC50 [9] [µM] | IC50 [10] [µM] | IC50 [12] [µM] | Compound | Cytotoxic effects (cell viability) [3] | PTPN2-mediated dephosphorylation of STAT3 at Tyr-705 [11] | Proteolysis of PTPN2 by trypsin (DARTS) [13] |
| --- | --- | --- | --- | --- | --- | --- | --- | --- | --- | --- | --- | --- | --- |
| 0.86 ± 0.03 | > 100 | > 50 | 1.78 ± 0.34 | > 50 | > 50 | 0.76 ± 0.08 | > 50 | > 50 | > 50 | CC(C)(C)C(=O)Nc1ccc2c(c1)C(=O)C(=O)c1ccccc1-2 [PTP inhibitor XIX, N-[9, 10-dioxo-9, 10-dihydro-phenanthren-2-yl]-2,2-dimethyl-propionamide] | no apparent cytotoxic effects | inhibited | – |
| – | – | – | – | – | – | – | – | – | – | O=S(=O)(F)Cc1ccccc1 [PMSF, phenylmethylsulfonyl fluoride] | – | – | decreased |
